ChEMBL document CHEMBL1140799, “Novel heterocycle-substituted pyrimidines as inhibitors of NF-kappaB transcription regulation related to TNF-alpha cytokine release” (Bioorg Med Chem Lett, 2008)
The source made the active and inactive calls. No cut-off for these calls is given here.

Experiments:
[1] = (§1) Inhibition of NF-kappaB-mediated transcriptional activation in human A549 cells; format: cell-based
[2] = target: Glycogen synthase kinase-3 beta (Homo sapiens, UniProt P49841); test: Inhibition of GSK3-beta
Jurkat = test: (§2) Inhibition of AP1-mediated transcriptional activation in human Jurkat cells; format: cell-based
[3] = as §2; format: cell-based
Mus musculus [4] = test: Inhibition of LPS-induced TNFalpha release in BALB/c mouse at 50 mg/kg; format: functional
Method in brief: (§3)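 Oral dosing of BALB/c mice 30 min before LPS challenge (0.1 mg/kg ip). Serum TNF-α determined 90 min after LPS. BIRB796 (p38 MAP kinase inhibitor) served as reference compound.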

A549 = test: as §1; format: cell-based
THP-1 = test: Inhibition of LPS-induced TNFalpha production in human THP1 cells; format: functional, cell-based
Method in brief: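 THP-1 monocytes seeded at 1 × 10⁶ cells/mL in 1% FCS medium and left overnight. Compound pretreatment for 1 h, then LPS stimulation for 24 h. TNF-α in supernatants measured by sandwich ELISA. IC50 is the mean of n = 3 repeat experiments, SD given.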

Mus musculus [5] = test: Inhibition of LPS-induced TNFalpha release in BALB/c mouse at 300 mg/kg relative to […]; format: functional; method in brief: as §3

O=C(Nc1n[nH]c2nc(N3CCN(S(=O)(=O)c4ccccc4C(F)(F)F)CC3)c(F)cc12)C1CC1
IC50 [1]: 9400 nM | Activity [2]: inactive | Activity (Jurkat): inactive

Cc1ccc(Cl)cc1Nc1nccc(C2=CNN3C=CC=CC23)n1 (configuration not stated)
IC50 [1]: 4300 nM | IC50 [2]: 10600 nM | IC50 [3]: 4900 nM

Cc1ccc(-n2nc(C(C)(C)C)cc2NC(=O)Nc2ccc(OCCN3CCOCC3)c3ccccc23)cc1 [DORAMAPIMOD]
inhibition in vivo at 50 mg/kg (Mus musculus [4]): 93%

O=C(Nc1n[nH]c2nc(N3CCNCC3)c(F)cc12)C1CC1
Activity (A549): inactive | Activity [2]: inactive | Activity (Jurkat): inactive

C1=CC2C(c3ccnc(Nc4ccccc4)n3)=C(c3ccccc3)NN2C=C1 (configuration not stated)
IC50 [1]: 1700 nM | IC50 [2]: 60 nM | IC50 [3]: 700 nM

COc1cccc(Nc2nccc(C3=C(c4ccccc4)NN4C=CC=CC34)n2)c1 (configuration not stated)
IC50 [1]: 1900 nM | IC50 [2]: 30 nM | IC50 [3]: 1600 nM

COc1ccccc1C(=O)N1CCN(c2nc3[nH]nc(NC(=O)C4CC4)c3cc2F)CC1
IC50 [1]: 13100 nM | Activity [2]: inactive | Activity (Jurkat): inactive

C1=CC2C(c3ccnc(Nc4ccccc4)n3)=CNN2C=C1 (configuration not stated)
IC50 [1]: 600 nM | IC50 [2]: 150 nM | IC50 [3]: 900 nM | IC50 (THP-1): 140 nM

COc1cccc(Nc2nccc(C3=CNN4C=CC=CC34)n2)c1 (configuration not stated)
IC50 [1]: 1000 nM | IC50 [2]: 100 nM | IC50 [3]: 1800 nM

COCCn1cc(-c2ccnc(Nc3cccc(OC)c3)n2)c2ccccc21
IC50 [1]: 7800 nM | IC50 [2]: 140 nM | Activity (Jurkat): inactive

COCCn1cc(-c2ccnc(Nc3cccc(OC)c3)n2)c2cccnc21
IC50 [1]: 1400 nM | IC50 [2]: 2200 nM | inhibition in vivo at 300 mg/kg (Mus musculus [5]): 89% | Activity (Jurkat): inactive | IC50 (THP-1): 990 nM

O=C(Nc1n[nH]c2nc(N3CCN(C(=O)c4ccc(F)cc4F)CC3)c(F)cc12)C1CC1
IC50 [1]: 19300 nM | Activity [2]: inactive | Activity (Jurkat): inactive

COc1ccccc1N1CCN(c2nc3[nH]nc(NC(=O)C4CC4)c3cc2F)CC1
IC50 [1]: 10900 nM | Activity [2]: inactive | Activity (Jurkat): inactive | Activity (THP-1): inactive

COCCn1cc(-c2ccnc(Nc3ccccc3)n2)c2ccccc21
IC50 [1]: 10400 nM | IC50 [2]: 320 nM | Activity (Jurkat): inactive

COCCn1cc(-c2ccnc(Nc3ccccc3)n2)c2cccnc21
IC50 [1]: 5600 nM | IC50 [2]: 1050 nM | IC50 [3]: 11400 nM
